Measurements: ChEMBL document CHEMBL1142735, “Discovery of a new series of centrally active tricyclic isoxazoles combining serotonin (5-HT) reuptake inhibition with alpha2-adrenoceptor blocking activity” (J Med Chem, 2005)

Tests used:
[1] = molecular target: T1, Sodium-dependent serotonin transporter (Homo sapiens, UniProt P31645); test: Inhibition of [3H]- paroxetine binding to 5-HTT receptor, serotonin transporter
Method in brief: (§1)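 Human platelet membranes (50 µg protein) in 50 mM Tris-HCl pH 7.4 with 120 mM NaCl and 5 mM KCl. Competition against [3H]paroxetine (0.5 nM), 60 min at 25 °C. Nonspecific binding defined with imipramine (1 µM). Filtration over 0.1% PEI-presoaked GF/B, washed with incubation buffer. Sigmoidal fit of specific binding; Ki via Cheng-Prusoff.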

[2] = test system: Rattus norvegicus; test: Effective dose for PCA-induced 5-HT depletion was determined by oral administration; type: functional
Method in brief: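 Male Wiga Wistar rats (200 g, n=6 per condition) dosed sc or po (10 mL/kg). At 4 h, frontal cortex removed and extracted with perchloric acid/metabisulfite; 5-HT measured by HPLC-electrochemical detection against a standard curve with dihydroxybenzylamine internal standard. Effect scaled between pCA+vehicle and vehicle+vehicle controls; ED50 from sigmoidal fit.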

[3] = test system: Rattus norvegicus; test: Effective dose for reversal of medetomidine-Induced loss of righting was determined by oral administration; type: functional
Method in brief: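 Oral pretreatment of overnight-fasted male Wistar rats (200-250 g), then medetomidine 0.10 mg/kg iv (reversal means no loss of righting) or pCA 5 mg/kg sc (excitation scored 0-3 over 15 min from 45 min after pCA; inhibition means score <2). Doses taken from a geometric series.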

[4] = molecular target: T2, Adrenergic receptor alpha-1 (Homo sapiens, UniProt P35348+P25100+P35368); test: Inhibition of [3H]- prazosin binding to alpha-1 adrenergic receptor; type: protein assay
T2 sequence (P35348 whole entry): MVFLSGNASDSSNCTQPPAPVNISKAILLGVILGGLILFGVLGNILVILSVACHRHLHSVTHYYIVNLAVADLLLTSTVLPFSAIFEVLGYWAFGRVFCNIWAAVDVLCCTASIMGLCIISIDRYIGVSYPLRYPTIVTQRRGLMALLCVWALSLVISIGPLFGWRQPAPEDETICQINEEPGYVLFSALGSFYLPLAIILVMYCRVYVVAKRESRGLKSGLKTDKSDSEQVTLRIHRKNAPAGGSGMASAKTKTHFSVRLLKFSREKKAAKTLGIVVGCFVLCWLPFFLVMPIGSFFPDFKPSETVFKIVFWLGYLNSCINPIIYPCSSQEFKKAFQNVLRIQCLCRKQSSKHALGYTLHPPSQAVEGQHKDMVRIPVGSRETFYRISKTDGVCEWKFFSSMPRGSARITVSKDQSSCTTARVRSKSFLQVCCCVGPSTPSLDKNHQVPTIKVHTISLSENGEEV
T2 sequence (P25100 whole entry): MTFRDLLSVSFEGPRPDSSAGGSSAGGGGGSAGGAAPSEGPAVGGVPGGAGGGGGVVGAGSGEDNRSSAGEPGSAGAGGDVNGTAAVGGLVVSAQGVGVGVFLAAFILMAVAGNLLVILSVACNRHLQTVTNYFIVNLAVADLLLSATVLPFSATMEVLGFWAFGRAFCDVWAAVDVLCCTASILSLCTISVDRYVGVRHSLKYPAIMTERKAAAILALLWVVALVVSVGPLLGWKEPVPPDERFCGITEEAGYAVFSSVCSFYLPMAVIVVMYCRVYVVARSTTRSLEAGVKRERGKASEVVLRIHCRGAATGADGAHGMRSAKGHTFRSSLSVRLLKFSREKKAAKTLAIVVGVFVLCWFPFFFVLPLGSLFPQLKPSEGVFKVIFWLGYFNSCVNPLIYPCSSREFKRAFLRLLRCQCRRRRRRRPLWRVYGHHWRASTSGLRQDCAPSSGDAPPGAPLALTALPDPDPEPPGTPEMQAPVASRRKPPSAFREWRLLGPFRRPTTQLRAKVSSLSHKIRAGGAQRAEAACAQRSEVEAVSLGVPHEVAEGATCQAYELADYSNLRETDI
T2 sequence (P35368 whole entry): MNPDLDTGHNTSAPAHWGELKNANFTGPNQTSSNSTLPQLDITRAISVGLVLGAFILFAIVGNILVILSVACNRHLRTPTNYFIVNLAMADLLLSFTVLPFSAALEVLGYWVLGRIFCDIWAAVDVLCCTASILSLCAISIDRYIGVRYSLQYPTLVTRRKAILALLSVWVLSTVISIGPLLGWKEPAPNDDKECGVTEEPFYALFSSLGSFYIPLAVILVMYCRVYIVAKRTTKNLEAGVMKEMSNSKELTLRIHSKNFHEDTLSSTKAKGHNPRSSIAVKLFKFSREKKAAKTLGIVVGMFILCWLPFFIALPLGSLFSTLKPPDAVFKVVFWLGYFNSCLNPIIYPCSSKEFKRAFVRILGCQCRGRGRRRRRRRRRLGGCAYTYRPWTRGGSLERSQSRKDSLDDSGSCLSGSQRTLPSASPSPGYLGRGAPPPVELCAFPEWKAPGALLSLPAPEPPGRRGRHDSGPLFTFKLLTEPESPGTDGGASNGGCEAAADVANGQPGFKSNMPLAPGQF
Method in brief: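 Radioligand competition binding on membranes from cell lines carrying the human target, incubated with the labelled ligand under optimized conditions. Separation by filtration, except α1A and D3, which used scintillation proximity assay.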

[5] = molecular target: T1, Sodium-dependent serotonin transporter; test: Binding affinity for serotonin transporter; type: functional, Rattus norvegicus; method in brief: as §1
[6] = molecular target: T3, Alpha-2C adrenergic receptor (Homo sapiens, UniProt P18825); test: Binding affinity for alpha-2C-adrenergic receptor
T3 sequence (P18825 whole entry): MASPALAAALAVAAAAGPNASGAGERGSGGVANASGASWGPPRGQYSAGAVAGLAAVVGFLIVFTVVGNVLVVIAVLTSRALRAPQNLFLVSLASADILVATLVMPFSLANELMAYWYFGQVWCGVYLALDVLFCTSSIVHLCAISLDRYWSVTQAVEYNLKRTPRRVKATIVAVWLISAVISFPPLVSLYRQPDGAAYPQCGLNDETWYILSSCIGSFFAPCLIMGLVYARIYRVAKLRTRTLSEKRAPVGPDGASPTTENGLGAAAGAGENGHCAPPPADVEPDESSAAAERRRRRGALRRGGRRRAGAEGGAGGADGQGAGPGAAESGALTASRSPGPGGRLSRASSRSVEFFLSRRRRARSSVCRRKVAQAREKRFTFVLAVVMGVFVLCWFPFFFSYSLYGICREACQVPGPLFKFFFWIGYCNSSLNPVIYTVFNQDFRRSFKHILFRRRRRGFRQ
Method in brief: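 Human alpha2C receptor stably expressed in CHO cell membranes (5-10 µg protein) in 25 mM glycylglycine, pH 7.6. Competition against [3H]rauwolscine (1 nM), 30 min at 25 °C. Nonspecific binding defined with spiroxatrine (1 µM). Rapid filtration over GF/B, washed with ice-cold 50 mM Tris-HCl pH 8.0, scintillation counting. Sigmoidal curves fitted; Ki by Cheng-Prusoff.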

[7] = test system: Rattus norvegicus; test: Effective dose for antagonism ofpCA-Induced excitation was determined by subcutaneous administration; type: functional; details: sc
Method in brief: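 Male Wistar rats (200-250 g), fasted overnight, given test compound or solvent sc before challenge. Loss of righting induced by medetomidine 0.10 mg/kg iv; reversal means no loss of righting. Excitation induced by pCA 5 mg/10 mL/kg sc and scored 0-3 over 15 min starting 45 min after pCA; inhibition means score <2.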

T1 sequence (P31645 whole entry): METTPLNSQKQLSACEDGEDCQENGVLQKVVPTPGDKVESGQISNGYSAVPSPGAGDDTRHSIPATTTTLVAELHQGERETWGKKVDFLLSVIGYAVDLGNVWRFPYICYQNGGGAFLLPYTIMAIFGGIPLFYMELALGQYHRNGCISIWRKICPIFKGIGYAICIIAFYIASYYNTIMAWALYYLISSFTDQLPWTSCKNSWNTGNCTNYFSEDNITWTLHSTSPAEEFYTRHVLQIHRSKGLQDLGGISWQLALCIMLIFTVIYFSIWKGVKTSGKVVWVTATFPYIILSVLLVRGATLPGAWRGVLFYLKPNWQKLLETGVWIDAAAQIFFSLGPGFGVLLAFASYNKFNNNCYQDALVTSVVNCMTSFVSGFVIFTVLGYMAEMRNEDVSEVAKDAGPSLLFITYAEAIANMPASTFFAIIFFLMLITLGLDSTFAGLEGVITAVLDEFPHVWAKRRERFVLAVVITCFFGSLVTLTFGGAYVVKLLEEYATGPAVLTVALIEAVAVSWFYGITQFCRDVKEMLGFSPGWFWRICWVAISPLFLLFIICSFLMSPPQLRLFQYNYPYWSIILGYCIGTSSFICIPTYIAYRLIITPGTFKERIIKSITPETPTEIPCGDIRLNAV

Ki [1] [nM] | Ki [4] [nM] | Ki [5] [nM] | Ki [6] [nM] | SMILES | ED50 [2] [mg/kg] | ED50 [3] [mg/kg] | ED50 [7] [mg/kg]
1.2 | > 1000 |  |  | COc1cc2c(cc1OC)C1=NO[C@@H](CN3CCN(C/C=C/c4ccccc4)CC3)[C@@H]1CO2 | 1.1 | 1.3 | 
 | > 1000 | 10 | 0.6 | COc1cc2c(cc1OC)C1=NO[C@@H](CN3CCN(C/C=C(\C)c4ccccc4)CC3)[C@@H]1CO2 | 3.5 |  | 
 | 380 |  |  | COc1cc2c(cc1OC)C1=NO[C@@H](CN3CCN(C/C(C)=C/c4ccccc4)CC3)[C@@H]1CO2 | 3.8 | 0.63 | 
1.7 | > 1000 | 1.7 | 3.1 | COc1cc2c(cc1OC)C1=NO[C@@H](CN3CCN(Cc4ccc5ccccc5c4)CC3)[C@@H]1CO2 | 2.6 |  | 0.08
